Source: article PMC10195017 (Journal of Immunotherapy and Precision Oncology, 2023)
Entries after “also recorded” stand apart in the source; their conditions may differ. Read-outs that look alike come from different tables or passages of the source. Each block holds one molecule with its values, some of them ahead of it.

Assays:
[1] = Plasma and tumor pharmacokinetics at steady-state in D4M.3A tumor-bearing mice; assay type: in vivo, C57BL/6J mice; conditions: 64 mg/kg/day oral, steady-state after 21 days
Method in brief: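 Male C57BL/6J mice bearing D4M.3A tumors were pretreated for 21 days with the test compound (succinate salt) at 64 mg/kg orally. Plasma and tumor drug concentrations were then measured at steady state.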

tumor-infiltrating Tregs = assay: Flow cytometry of tumor-infiltrating Tregs in D4M.3A-injected mice; assay type: in vivo, C57BL/6J mice; conditions: combination therapy with anti-PD-1; D4M.3A tumors; mean ± SEM; pooled MPT-0118 and MPT-0308 (n = 16)
D4M.3A = assay: In vivo tumor growth, D4M.3A syngeneic tumor model; set-up: species or system C57BL/6J mice; conditions: for tumor growth, comparison of both salt forms: 32 mg/kg IP, QD, D4M.3A tumor-challenged mice, with and without anti-PD-1; for tumor growth, combination effect: combination with anti-PD-1, D4M.3A model; for tumor growth response: monotherapy, poorly immunogenic D4M.3A model, high doses of MPT-0118 or MPT-0308
Method in brief: (§1)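 Mice were 6-week-old male C57BL/6J, n = 10 per cohort. Tumor cells were trypsinized and spun 400g for 5 min, then put into the right hind flank: MC38 1 × 10^6 in 50:50 Cultrex:PBS, D4M.3A 1 × 10^6 in PBS, B16.F10 0.5 × 10^6 in HBSS. Test compound given once daily IP or by oral gavage from day 7 (B16.F10), 8 (MC38) or 9 (D4M.3A). Anti-PD-1, 200 μg IP ×3, every other day, 6 h after compound. Caliper volume = w² × l/2. Two-way ANOVA/Bonferroni on last treatment day.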

circulating Tregs = assay: Circulating Treg frequencies in non-tumor-bearing rats; assay type: in vivo, Harlan Sprague Dawley rats; conditions: 30 mg/kg orally, daily, 15 days; female rats; vs vehicle
Method in brief: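 Female Harlan Sprague Dawley rats, non-tumor-bearing, received the test compound at 30 mg/kg orally once daily for 15 days, with a vehicle group (n = 5 per cohort). Blood was drawn from the same animals on days −1, 3, 5, 7, 10 and 14. After red cell lysis, samples got viability dye, CD3/CD4/CD8/CD25 surface staining, fixation and permeabilization, and FoxP3 staining. Tregs (CD3+CD4+CD8α−FoxP3+) were counted as % of CD4+ cells and normalized to day −1 (100%). Unpaired t test per time point […].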

B16.F10 = assay: In vivo tumor growth, B16.F10 syngeneic tumor model; set-up: species or system C57BL/6J mice; conditions: combination with anti-PD-1
Method in brief: as §1

PDOTS = assay: Viability of patient-derived organotypic tumor spheroids; assay type: cell-based, human; conditions: 5 μM in combination with anti-PD-1, + αIFNγ 10 μg/mL
Method in brief: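 Colorectal cancer and melanoma resection samples were made into organotypic spheroids that kept their native immune cells. These were embedded in collagen in a 3D microfluidic device and cultured 5–7 days in DMEM with the test compound (3–5 μM). Arms were ± pembrolizumab 250 μg/mL, each ± anti-human IFNγ 10 μg/mL. Viability was measured by Hoechst 33342/propidium iodide imaging (45 min, 37 °C, 5% CO2) as live cell area. Results were given as percent change versus untreated control.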

[2] = Plasma pharmacokinetics in male C57BL/6J mice after a single dose; assay type: in vivo; conditions: non-tumor-bearing animals
[3] = Octanol-water partition coefficient; assay type: physicochemical
pKa = assay type: physicochemical
Aqueous solubility = assay type: physicochemical
P-gp = P-gp (Homo sapiens, UniProt P08183); assay: MDCK-MDR1 permeability; assay type: in vitro ADME
Sequence of P-gp (P08183 whole entry): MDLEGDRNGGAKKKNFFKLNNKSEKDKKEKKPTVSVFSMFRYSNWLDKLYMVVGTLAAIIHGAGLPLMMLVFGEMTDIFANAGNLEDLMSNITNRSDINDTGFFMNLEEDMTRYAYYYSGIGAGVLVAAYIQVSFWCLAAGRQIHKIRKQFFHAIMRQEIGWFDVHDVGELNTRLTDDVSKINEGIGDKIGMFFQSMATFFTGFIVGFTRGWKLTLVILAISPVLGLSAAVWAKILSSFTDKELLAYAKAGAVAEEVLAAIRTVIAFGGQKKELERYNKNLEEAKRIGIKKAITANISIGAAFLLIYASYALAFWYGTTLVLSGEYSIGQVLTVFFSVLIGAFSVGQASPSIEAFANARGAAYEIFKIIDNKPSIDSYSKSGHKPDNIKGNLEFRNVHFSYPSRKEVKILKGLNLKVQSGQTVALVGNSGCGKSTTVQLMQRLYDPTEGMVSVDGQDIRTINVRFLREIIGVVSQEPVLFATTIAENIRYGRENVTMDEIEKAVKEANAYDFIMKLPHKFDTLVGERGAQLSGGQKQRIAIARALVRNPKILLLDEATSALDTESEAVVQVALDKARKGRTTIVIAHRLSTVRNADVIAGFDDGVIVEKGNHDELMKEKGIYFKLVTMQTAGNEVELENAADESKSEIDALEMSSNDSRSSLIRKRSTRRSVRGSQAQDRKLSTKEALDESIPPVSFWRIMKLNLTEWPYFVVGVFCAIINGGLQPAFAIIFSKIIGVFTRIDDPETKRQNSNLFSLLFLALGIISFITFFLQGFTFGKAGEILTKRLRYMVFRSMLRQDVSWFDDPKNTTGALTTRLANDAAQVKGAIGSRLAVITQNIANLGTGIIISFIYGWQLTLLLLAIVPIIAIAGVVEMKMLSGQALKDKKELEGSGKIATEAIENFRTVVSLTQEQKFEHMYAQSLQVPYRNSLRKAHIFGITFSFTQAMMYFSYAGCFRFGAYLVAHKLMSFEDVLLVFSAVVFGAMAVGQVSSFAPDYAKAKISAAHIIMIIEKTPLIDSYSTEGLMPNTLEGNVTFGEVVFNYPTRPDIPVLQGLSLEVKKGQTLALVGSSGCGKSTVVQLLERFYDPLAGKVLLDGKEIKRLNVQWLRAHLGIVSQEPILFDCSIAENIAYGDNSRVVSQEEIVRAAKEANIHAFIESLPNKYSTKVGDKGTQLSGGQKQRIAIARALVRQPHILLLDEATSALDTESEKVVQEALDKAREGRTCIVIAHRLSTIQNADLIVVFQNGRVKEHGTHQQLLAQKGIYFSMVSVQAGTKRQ

Caco-2 = Caco-2 permeability; assay type: in vitro ADME; conditions: Caco-2 assay
Tregs [4] = conditions: mice; 8 mg/kg twice a day IP and 16 mg/kg every day IP; cited from earlier work
MALT1 [5] = conditions: cited from earlier work
Tregs [6] = conditions: rats; efficacious treatment; cited from earlier work
Tregs [7] = conditions: dogs; efficacious treatment; cited from earlier work
MC38 MDOTS = assay: Viability of MC38 MDOTS; assay type: cell-based, mouse; conditions: day 6
Method in brief: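 MC38-derived spheroids kept their resident immune cells. They were mixed with collagen, loaded into the central gel region of a 3D microfluidic device, and set for 30 min at 37 °C. They were then hydrated with DMEM containing test compound 3 μM ± anti-mouse IFNγ 10 μg/mL, or anti-IFNγ alone, for 6 days. Viability was read by Hoechst 33342/propidium iodide staining (45 min, 37 °C, 5% CO2) and fluorescence imaging of total cell area per dye. Live signal was expressed as percent or log2 fold change versus control.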

MALT1 [8] = biological target: T1, MALT1 (Mus musculus, UniProt Q2TBA3); assay: MALT1-cleaved CYLD-ct flow cytometry assay in murine CD4+ T cells; assay type: cell-based; conditions: for MALT1 inhibition: murine CD4+ T cells
T1 sequence (Q2TBA3 1-832): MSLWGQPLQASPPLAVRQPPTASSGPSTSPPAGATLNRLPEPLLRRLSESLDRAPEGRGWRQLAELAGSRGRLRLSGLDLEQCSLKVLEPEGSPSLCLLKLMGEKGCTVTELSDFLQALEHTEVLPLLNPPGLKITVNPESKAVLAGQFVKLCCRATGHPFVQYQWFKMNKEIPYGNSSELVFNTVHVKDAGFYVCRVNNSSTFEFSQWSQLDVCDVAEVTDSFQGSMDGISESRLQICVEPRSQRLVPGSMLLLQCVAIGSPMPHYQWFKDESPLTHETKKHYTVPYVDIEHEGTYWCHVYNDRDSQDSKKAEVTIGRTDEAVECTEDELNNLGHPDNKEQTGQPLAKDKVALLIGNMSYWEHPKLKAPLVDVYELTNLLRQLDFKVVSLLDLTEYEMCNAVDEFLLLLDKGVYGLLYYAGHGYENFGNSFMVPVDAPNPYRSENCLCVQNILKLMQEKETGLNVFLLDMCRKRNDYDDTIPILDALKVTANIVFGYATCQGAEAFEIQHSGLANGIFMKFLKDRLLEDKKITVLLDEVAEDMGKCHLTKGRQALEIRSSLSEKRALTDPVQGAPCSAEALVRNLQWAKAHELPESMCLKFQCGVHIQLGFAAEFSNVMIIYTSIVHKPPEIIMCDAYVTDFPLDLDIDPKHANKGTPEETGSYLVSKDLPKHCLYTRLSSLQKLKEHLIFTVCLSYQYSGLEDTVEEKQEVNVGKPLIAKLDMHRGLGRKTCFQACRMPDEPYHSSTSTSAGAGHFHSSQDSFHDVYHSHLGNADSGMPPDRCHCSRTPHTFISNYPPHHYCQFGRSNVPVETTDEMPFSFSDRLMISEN
Method in brief: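 Murine CD4+ T cells were treated with a dose titration of the test compound or DMSO, then stimulated with PMA plus ionomycin. MALT1 activity was read by flow cytometry as the CYLD C-terminal cleavage product. Detection used the in-house neoepitope monoclonal 25F10, which recognizes both human and mouse cleaved CYLD. Median fluorescence intensity was compared with DMSO-treated cells. n = 3, mean ± SEM.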

[9] = system: D4M.3A murine melanoma tumor spheroids; assay: Viability of cell-line-derived D4M.3A tumor spheroids; assay type: cell-based, mouse; conditions: doses up to 10 μM; day 4
Method in brief: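 D4M.3A cell-line-derived tumor spheroids were embedded in collagen in a 3D microfluidic device (gel set 30 min, 37 °C). They were cultured in DMEM with the test compound at 0.3–10 μM for 4 days. Live/dead staining used Hoechst 33342/propidium iodide (45 min, 37 °C, 5% CO2), followed by fluorescence imaging and total raw cell area per dye. Live signal was expressed as percent change or log2 fold change relative to untreated control.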

MC38 = assay: In vivo tumor growth, MC38 syngeneic tumor model; set-up: species or system C57BL/6J mice
Method in brief: as §1

- peak concentrations in mouse plasma [1]: ≤ 1.3 µM
- drug concentrations in tumor tissue ([1]; over the following 24 hours): 3 to 10 µM
- circulating Treg frequencies (circulating Tregs): No change; also recorded: no effect
SMILES: CN1CCC[C@H](CN2c3ccccc3Sc3ccccc32)C1.O=C(O)CCC(=O)O [MPT-0118, (S)-mepazine succinate]
- frequency of IFNγ+ Tregs (percentage of total tumor-infiltrating Tregs) (tumor-infiltrating Tregs): 8.9 ± 1.01%
- tumor growth, comparison of both salt forms (D4M.3A): comparable effects on tumor growth
- tumor growth, combination effect (D4M.3A): clear synergy
- tumor growth response (D4M.3A): consistently responded
- tumor growth, combination effect (B16.F10): clear synergy
- effects on PDOTS with anti-IFNγ neutralizing antibody (PDOTS): reversed

- Tmax [2]: ≤ 2 h
- logP [3]: 5.29
- pKa (pKa): 9.2
- solubility (in words) (Aqueous solubility): apparent pH-dependent solubility
- P-gp substrate (P-gp): not a P-gp substrate
- mean apparent AB permeability coefficient (Caco-2): 13.73 ± 0.15 × 10^−6 cm/s
SMILES: CN1CCC[C@H](CN2c3ccccc3Sc3ccccc32)C1 [(S)-mepazine]

SMILES: CN1CCCC(CN2c3ccccc3Sc3ccccc32)C1 (racemic) [mepazine racemate, mepazine]
- Treg frequencies in peripheral blood (Tregs [4]): no effect

SMILES: CO[C@@H](C)c1c(NC(=O)Nc2ccnc(C(F)(F)F)c2)cnc2cc(Cl)nn12 [MLT-943]
- IC50 (MALT1 [5]): < 10 nM
- Treg numbers (Tregs [6]): rapid reduction of Tregs
- pathology developing after Treg reduction (Tregs [6]): reversible immune dysregulation, polyendocrinopathy, enteropathy, X-linked (IPEX)-like pathology
- Treg numbers (Tregs [7]): rapid reduction of Tregs

- MALT1 inhibition (MALT1 [8]; 3 μM): roughly 75%
- MALT1 inhibition (MALT1 [8]; 10 μM): ~95%
- IC50 (MALT1 [8]; read-out: IC50 (MALT1-cleaved CYLD-ct), murine splenic CD4+ T cells stimulated with PMA/ionomycin): 1130 nM
SMILES: CN1CCC[C@H](CN2c3ccccc3Sc3ccccc32)C1.Cl [MPT-0308, (S)-mepazine hydrochloride]
- antitumor activity in MDOTS with anti-IFNγ neutralizing antibody (MC38 MDOTS; 3 μM + anti-mouse IFNγ 10 μg/mL): reversed
- antitumor activity in MDOTS (MC38 MDOTS; 3 μM): active
- frequency of IFNγ+ Tregs (percentage of total tumor-infiltrating Tregs) (tumor-infiltrating Tregs): 8.9 ± 1.01%
- tumor growth, comparison of both salt forms (D4M.3A): comparable effects on tumor growth
- tumor growth, combination effect (D4M.3A): clear synergy
- tumor growth response (D4M.3A): consistently responded
- viability of tumor spheroids lacking immune cells and tumor stroma [9]: not affected
- tumor growth, combination effect (B16.F10): clear synergy
- tumor growth, combination effect (MC38; high dose in combination with anti-PD-1, MC38 model): additive effect
- tumor growth (MC38; monotherapy, immunogenic MC38 model): significant inhibition of tumor growth
